The target of experiment [1] is T1, Chymotrypsinogen B (Homo sapiens, UniProt P17538). In words: Inhibitory activity against chymotrypsinogen in the presence of Zn(II) (500 uM). Summed up:
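Alpha-chymotrypsin at a final 0.4 μg/mL is added to a mix of Suc-AAPF-pNA (300 μM), ZnCl2 (500 μM) and varied inhibitor concentrations in pH 7.5 buffer (50 mM CaCl2, 50 mM Tris). Initial rates are followed at 405 nm at 25 °C. IC50 is read from a plot of % residual activity versus inhibitor concentration.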

The target in experiment [2] is T1, Chymotrypsinogen B. In words: Inhibitory activity (up to 2 mM) against chymotrypsinogen in the absence of Zn(II); no inhibition.

Activity calls are given as the source filed them. The rule behind the calls is not given here.

The source of these data is ChEMBL document CHEMBL1147430, “Inhibition of alpha-chymotrypsin with thiol-bearing substrate analogues in the presence of zinc ion” (Bioorg Med Chem Lett, 2004).

T1 sequence (P17538 34-164 limits assumed, other chains not shown): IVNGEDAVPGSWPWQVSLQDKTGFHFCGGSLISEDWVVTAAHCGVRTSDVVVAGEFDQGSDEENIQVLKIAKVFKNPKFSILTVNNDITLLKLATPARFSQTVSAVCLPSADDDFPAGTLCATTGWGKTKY
T1 sequence (P17538 167-263 limits assumed, other chains not shown): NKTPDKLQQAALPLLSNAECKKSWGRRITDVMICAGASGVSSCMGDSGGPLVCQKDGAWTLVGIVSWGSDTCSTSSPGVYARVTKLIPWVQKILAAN

For the compound `O=C(N[C@H](CS)Cc1ccccc1)OCc1ccccc1`, at Chymotrypsinogen B [1], the IC50 came out at 3.8 µM. The inhibition result at Chymotrypsinogen B [2] is “inactive”.

In the case of `O=C(N[C@H](CS)Cc1ccccc1)[C@@H]1CCCN1C(=O)OCc1ccccc1`, the concentration for half-maximal inhibition (IC50) on Chymotrypsinogen B [1] was 8 µM. Also, at Chymotrypsinogen B [2], the inhibition result is “inactive”.

For the compound `O=C(N[C@@H](CS)Cc1ccccc1)OCc1ccccc1`, the IC50 on Chymotrypsinogen B [1] turned out to be 6 µM. The inhibition entry at Chymotrypsinogen B [2] was “inactive”.

Turning to `O=C(N[C@@H](CO)Cc1ccccc1)OCc1ccccc1`, on Chymotrypsinogen B [1], the IC50 is over 3000 µM. Also, the inhibition entry at Chymotrypsinogen B [2] was “inactive”.

As to `O=C(N[C@H](CO)Cc1ccccc1)OCc1ccccc1`, the IC50 at Chymotrypsinogen B [1] was over 3000 µM.

Consider `O=C(N[C@H](CS)Cc1ccccc1)c1ccccc1`, for which the IC50 on Chymotrypsinogen B [1] came to 23 µM. The inhibition entry at Chymotrypsinogen B [2] was “inactive”.

Consider `CC(=O)N[C@H](CS)Cc1ccccc1`, for which, at Chymotrypsinogen B [1], the 50% inhibitory concentration (IC50) is over 800 µM. Moreover, the inhibition result on Chymotrypsinogen B [2] is “inactive”.

The IC50 is the midpoint of a concentration-inhibition curve.
